# ChEMBL document CHEMBL1122036, “Use of adenine nucleotide derivatives to assess the potential of exo-active-site-directed reagents as species- or isozyme-specific enzyme inactivators. 3. Synthesis of adenosine 5'-triphosphate derivatives with N6- or 8-substituents bearing iodoacetyl groups” (J Med Chem, 1982)
# pKi: −log10 of the molar value.
# Legend:
# [1] = Reaction velocity relative to ATP (=1) in yeast hexokinase was determined at 5 mM concentration.; type: ADME; conditions: 5000 µM
# Rattus norvegicus [2] = organism: Rattus norvegicus; assay: Substrate property, maximum velocity relative to ADP (100) in rat muscle pyruvate kinase was determined; type: ADME, organism-based; conditions: in vivo
# Procedure, shortened: (§1)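 Rat muscle, liver and kidney pyruvate kinase isozymes, isolated as before, with ADP analogues as substrate. Optical density change at 340 nm, 22-24 °C, 1 mL. Five or more substrate concentrations. Km and Vmax come from linear Lineweaver-Burk plots, with Vmax relative to ADP (100).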
# [3] = Substrate property, maximum velocity relative to ADP (100) in rat muscle pyruvate kinase was determined; conditions: in vitro
# Rattus norvegicus [4] = organism: Rattus norvegicus; assay: Maximum velocity in rat liver adenylate kinase II relative to ATP(=100); type: ADME, organism-based; conditions: in vivo
# Procedure, shortened: (§2)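 Rat liver AK II and AK III, isolated as before. Optical density change at 340 nm followed at 22-24 °C in 1 mL. Five or more substrate concentrations; stocks contained equimolar MgCl2. Vmax comes from linear Lineweaver-Burk plots and is expressed relative to ATP (100).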
# Rattus norvegicus [5] = organism: Rattus norvegicus; assay: Maximum velocity in rat liver adenylate kinase III relative to ATP(=100); type: ADME, organism-based; conditions: in vivo; procedure, shortened: as §2
# [6] = molecular target: Adenylate kinase 2, mitochondrial (Rattus norvegicus, UniProt P29410); assay: Competitive inhibition of adenylate kinase II in rat liver with respect to ATP; type: tissue-based
# Procedure, shortened: (§3)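 Rat liver adenylate kinase isozymes (AK II, AK III), isolated as before. Read as rate of change in optical density at 340 nm, 22-24 °C, 1 mL final volume. Five or more levels of ATP at each of two inhibitor levels, inhibitor at 1-5 times the inhibition constant. Ki taken from replots of inhibitor concentration vs Lineweaver-Burk slopes. Stocks contained equimolar MgCl2.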
# [7] = molecular target: GTP:AMP phosphotransferase AK3, mitochondrial (Rattus norvegicus, UniProt P29411); assay: Competitive inhibition of adenylate kinase III in rat liver with respect to ATP; type: tissue-based; procedure, shortened: as §3
# Chain of GTP:AMP phosphotransferase AK3, mitochondrial (P29411 whole entry): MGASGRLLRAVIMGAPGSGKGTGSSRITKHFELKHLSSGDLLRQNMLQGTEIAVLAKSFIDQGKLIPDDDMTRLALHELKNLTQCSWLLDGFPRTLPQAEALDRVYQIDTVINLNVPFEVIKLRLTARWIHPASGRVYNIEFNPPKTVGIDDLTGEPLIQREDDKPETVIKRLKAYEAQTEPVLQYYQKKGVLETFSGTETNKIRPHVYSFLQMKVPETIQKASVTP
# Rattus norvegicus [8] = organism: Rattus norvegicus; assay: Substrate concentration for half maximum-velocity in rat muscle pyruvate kinase was determined.; type: ADME, organism-based; conditions: in vivo; procedure, shortened: as §1
# Rattus norvegicus [9] = organism: Rattus norvegicus; assay: Maximum velocity relative to ADP (100) in rat muscle pyruvate kinase was determined; type: ADME, organism-based; conditions: in vivo; procedure, shortened: as §1
# Rattus norvegicus [10] = organism: Rattus norvegicus; assay: Substrate concentration for half maximum- reaction velocity in rat liver pyruvate kinase; type: ADME, organism-based; conditions: in vivo; procedure, shortened: as §1
# Rattus norvegicus [11] = organism: Rattus norvegicus; assay: Substrate concentration for half maximum-velocity in rat kidney pyruvate kinase was determined; type: ADME, organism-based; conditions: in vivo; procedure, shortened: as §1
# Rattus norvegicus [12] = organism: Rattus norvegicus; assay: Substrate property, maximum velocity relative to ADP (100) in rat kidney pyruvate kinase was determined; type: ADME, organism-based; conditions: in vivo; procedure, shortened: as §1
# Rattus norvegicus [13] = organism: Rattus norvegicus; assay: Substrate property, maximum velocity relative to ADP (100) in rat liver pyruvate kinase was determined; type: ADME, organism-based; conditions: in vivo; procedure, shortened: as §1
structure (smiles),measurement,setting,value
O=C(CI)NCCCCCCCCNc1ncnc2c1ncn2[C@@H]1O[C@H](COP(=O)(O)OP(=O)(O)OP(=O)(O)O)[C@@H](O)[C@H]1O,Velocity relative to ATP,[1],1.8
CC(=O)NCCCCCCNc1nc2c(N)ncnc2n1[C@@H]1O[C@H](COP(=O)(O)OP(=O)(O)O)[C@@H](O)[C@H]1O,Vmax,Rattus norvegicus [2],0%
same,Vmax,[3],0%
CC(=O)N(C)CCCCN(C)c1ncnc2c1ncn2[C@@H]1O[C@H](COP(=O)(O)OP(=O)(O)OP(=O)(O)O)[C@@H](O)[C@H]1O,Vmax,Rattus norvegicus [4],0%
same,Vmax,Rattus norvegicus [5],0%
same,pKi,[6],2.96
same,pKi,[7],3.05
CN(CCCN(C)C(=O)CCCCNc1ncnc2c1ncn2[C@@H]1O[C@H](COP(=O)(O)OP(=O)(O)O)[C@@H](O)[C@H]1O)C(=O)CCCCNC(=O)OCc1ccccc1,Km,Rattus norvegicus [8],70 µM
same,Vmax,Rattus norvegicus [9],1.5%
CN(CCCN(C)C(=O)CCCCNc1ncnc2c1ncn2[C@@H]1O[C@H](COP(=O)(O)OP(=O)(O)OP(=O)(O)O)[C@@H](O)[C@H]1O)C(=O)CCCCNC(=O)CI,Velocity relative to ATP,[1],0.73
CN(CCCCN(C)c1ncnc2c1ncn2[C@@H]1O[C@H](COP(=O)(O)OP(=O)(O)OP(=O)(O)O)[C@@H](O)[C@H]1O)C(=O)CCCNC(=O)CI,Velocity relative to ATP,[1],1.2
Nc1ncnc2c1nc(NCCCCCCCCNC(=O)CI)n2[C@@H]1O[C@H](COP(=O)(O)OP(=O)(O)OP(=O)(O)O)[C@@H](O)[C@H]1O,Velocity relative to ATP,[1],0.54
CC(=O)N(C)CCCCN(C)c1ncnc2c1ncn2[C@@H]1O[C@H](COP(=O)(O)OP(=O)(O)O)[C@@H](O)[C@H]1O,Km,Rattus norvegicus [10],700 µM
same,Km,Rattus norvegicus [11],1700 µM
same,Km,Rattus norvegicus [8],3600 µM
same,Vmax,Rattus norvegicus [2],20%
same,Vmax,Rattus norvegicus [12],18%
same,Vmax,Rattus norvegicus [13],21%
